# Measurements reported in ChEMBL document CHEMBL4190346, “Structure-based design, synthesis, and biological evaluation of withaferin A-analogues as potent apoptotic inducers” (Eur J Med Chem, 2017).
# Activity calls are given as the source filed them. No cut-off for these calls is given here.
# Key:
# [1] = system: HeLa; assay: Induction of apoptosis in human HeLa cells assessed as increase in caspase-3 activity by measuring pNA release level at 24 uM incubated for 4 hrs using c-DEVD-pNA substrate by colorimetric assay; type: functional
# Summary of the method: (§1)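 HeLa cells in DMEM with 10% FBS were exposed for 4 h (fixed 24 or 32 level for 8 h). Staurosporine for 4 h served as the positive control. Cells were lysed at 4 °C for 10 min and centrifuged, and supernatant protein was measured by Bradford. Caspase-3 activity was read colorimetrically as nmol pNA/min/mL, with treated/untreated OD ratios. Values are means ± SD of three independent experiments in triplicate.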
# [2] = system: HeLa; assay: Induction of apoptosis in human HeLa cells assessed as increase in caspase-3 activity by measuring pNA release level at 16 uM incubated for 4 hrs using c-DEVD-pNA substrate by colorimetric assay; type: functional; summary of the method: as §1
# [3] = system: HeLa; assay: Induction of apoptosis in human HeLa cells assessed increase in DNA fragmentation at 16 uM incubated for 12 hrs by ethidium bromide staining based agarose gel electrophoresis; type: functional, cell-based
# Summary of the method: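 HeLa cells were incubated with the compounds at varying concentrations for 12 or 24 h. Controls were DMSO (solvent) and staurosporine 2 µM (positive). Adherent and floating cells were pooled, centrifuged at 500 g and washed twice in cold PBS. Genomic DNA was extracted with a kit, run on 1.8% agarose, stained with ethidium bromide and viewed under UV.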
# [4] = system: HeLa; assay: Induction of apoptosis in human HeLa cells assessed as increase in caspase-3 activity by measuring pNA release level at 8 uM incubated for 4 hrs using c-DEVD-pNA substrate by colorimetric assay; type: functional; summary of the method: as §1
# [5] = system: HeLa; assay: Induction of apoptosis in human HeLa cells assessed as increase in caspase-3 activity by measuring pNA release level at 12 uM incubated for 4 hrs using c-DEVD-pNA substrate by colorimetric assay; type: functional; summary of the method: as §1
# [6] = system: HeLa; assay: Induction of apoptosis in human HeLa cells assessed as increase in caspase-3 activity by measuring pNA release level at 32 uM incubated for 4 hrs using c-DEVD-pNA substrate by colorimetric assay; type: functional; summary of the method: as §1
# [7] = system: MCF7; assay: Cytotoxicity against human MCF7 cells assessed as reduction in cell viability using compound addition to cell culture cells in log phase of growth and incubated for 48 hrs by MTT assay; type: functional, cell-based; settings: Homo sapiens, MCF7, 48 h; read-out: IC50
# [8] = system: HeLa; assay: Induction of apoptosis in human HeLa cells assessed increase in apoptotic nuclei formation at 8 uM incubated for 12 hrs by Hoechst 33342 staining based fluorescence microscopy; type: functional
# [9] = system: Vero; assay: Cytotoxicity against African green monkey Vero cells assessed as reduction in cell viability using compound addition to cell culture cells in lag phase of growth and incubated for 48 hrs by MTT assay; type: cell-based, Chlorocebus sabaeus; settings: Chlorocebus sabaeus, Vero, 48 h; read-out: IC50
# [10] = system: HeLa; assay: Cytotoxicity against human HeLa cells assessed as reduction in cell viability using compound addition to cell culture cells in log phase of growth and incubated for 48 hrs by MTT assay; type: functional, cell-based; settings: Homo sapiens, HeLa, 48 h; read-out: IC50
# [11] = system: HeLa; assay: Cytotoxicity against human HeLa cells assessed as reduction in cell viability using compound addition to cell culture cells in lag phase of growth and incubated for 48 hrs by MTT assay; type: functional, cell-based; settings: Homo sapiens, HeLa, 48 h; read-out: IC50
# [12] = system: MCF7; assay: Cytotoxicity against human MCF7 cells assessed as reduction in cell viability using compound addition to cell culture cells in lag phase of growth and incubated for 48 hrs by MTT assay; type: functional, cell-based; settings: Homo sapiens, MCF7, 48 h; read-out: IC50
# [13] = system: A549; assay: Cytotoxicity against human A549 cells assessed as reduction in cell viability using compound addition to cell culture cells in log phase of growth and incubated for 48 hrs by MTT assay; type: functional, cell-based; settings: Homo sapiens, A549, 48 h; read-out: IC50
# [14] = system: Vero; assay: Cytotoxicity against African green monkey Vero cells assessed as reduction in cell viability using compound addition to cell culture cells in log phase of growth and incubated for 48 hrs by MTT assay; type: cell-based, Chlorocebus sabaeus; settings: Chlorocebus sabaeus, Vero, 48 h; read-out: IC50
# [15] = system: HeLa; assay: Induction of cell cycle arrest in human HeLa cells assessed increase in subG1 phase accumulation at 24 uM incubated for 12 hrs by 33342 propidium iodide based flow cytometry relative to untreated control; type: functional
# [16] = system: HeLa; assay: Induction of apoptosis in human HeLa cells assessed as […] by measuring pNA release level at 32 uM incubated for 8 hrs using c-DEVD-pNA substrate by colorimetric assay; type: functional, cell-based; summary of the method: as §1
# [17] = system: A549; assay: Cytotoxicity against human A549 cells assessed as reduction in cell viability using compound addition to cell culture cells in lag phase of growth and incubated for 48 hrs by MTT assay; type: functional, cell-based; settings: Homo sapiens, A549, 48 h; read-out: IC50
# [18] = system: HeLa; assay: Induction of apoptosis in human HeLa cells at 10 uM incubated for 4 hrs by annexin V and propidium iodide staining based flow cytometry; type: functional, cell-based
# [19] = system: MCF7; assay: Ratio of IC50 for cytotoxicity against human MCF7 cells using compound addition to cell culture cells in lag phase of growth and incubated for 48 hrs by MTT assay to IC50 for cytotoxicity against human MCF7 cells using compound addition to cell culture cells in log phase of growth and incubated for 48 hrs by MTT assay; type: functional
# [20] = system: HeLa; assay: Induction of apoptosis in human HeLa cells assessed increase in phosphatidylserine externalization at 2 uM incubated for 4 hrs by annexin V and propidium iodide staining based flow cytometry; type: functional, cell-based
# [21] = system: HeLa; assay: Induction of apoptosis in human HeLa cells assessed as increase in caspase-3 activity by measuring pNA release level at 24 uM incubated for 8 hrs using c-DEVD-pNA substrate by colorimetric assay; type: functional; summary of the method: as §1
# [22] = system: HeLa; assay: Induction of cell cycle arrest in human HeLa cells assessed increase in hypoploid phase accumulation at 24 uM incubated for 12 hrs by […] propidium iodide based flow cytometry relative to untreated control; type: functional
# [23] = system: HeLa; assay: Induction of apoptosis in human HeLa cells assessed as reduction in cellular adhesion at 32 uM incubated for 4 hrs by light microscopy
# [24] = system: HeLa; assay: Induction of apoptosis in human HeLa cells assessed as reduction in cellular integrity at 32 uM incubated for 4 hrs by light microscopy
# [25] = system: HeLa; assay: Induction of apoptosis in human HeLa cells at 12 uM incubated for 4 hrs by annexin V and propidium iodide staining based flow cytometry; type: functional, cell-based
# [26] = system: MCF7 (Homo sapiens); assay: Ratio of IC50 for cytotoxicity against human MCF7 cells incubated for 48 hrs to IC50 for cytotoxicity against human MCF7 cells incubated for 72 hrs
# [27] = system: MCF7 (Homo sapiens); assay: as above; remark: listed apart in the source
# [28] = system: MCF7; assay: Ratio of IC50 for cytotoxicity against human MCF7 cells incubated for 48 hrs to IC50 for cytotoxicity against human MCF7 cells incubated for 72 hrs; type: functional
SMILES,Activity [1] [nmol/min/mL],Activity [2] [nmol/min/mL],Activity [3],Activity [4] [nmol/min/mL],Activity [5] [nmol/min/mL],Activity [6] [nmol/min/mL],IC50 [7] [nM],IC50 [9] [nM],IC50 [10] [nM],IC50 [11] [nM],IC50 [12] [nM],IC50 [13] [nM],IC50 [14] [nM],fold change (FC) [15],Activity [16],IC50 [17] [nM],Ratio IC50 [19],also measured
CC(=O)OCC1=C(C)C[C@H]([C@@H](C)[C@H]2CC[C@H]3[C@@H]4C[C@H]5O[C@]56[C@@H](OC(C)=O)C=CC(=O)[C@]6(C)[C@H]4CC[C@]23C)OC1=O,1.06,0.5,Active,0.33,0.42,0.68,,,,,,,,,,,,
CC1=C(COC(=O)C(C)(C)C)C(=O)O[C@@H]([C@@H](C)[C@H]2CC[C@H]3[C@@H]4C[C@H]5O[C@]56[C@@H](OC(=O)C(C)(C)C)C=CC(=O)[C@]6(C)[C@H]4CC[C@]23C)C1,0.54,0.28,Active,0.26,0.25,0.63,1200,400,2400,900,600,4600,500,4 - 6,Active,4100,,Activity [8]: 15%; Activity [18]: Active
CC1=C(COC(=O)c2ccoc2)C(=O)O[C@@H]([C@@H](C)[C@H]2CC[C@H]3[C@@H]4C[C@H]5O[C@]56[C@@H](O)C=CC(=O)[C@]6(C)[C@H]4CC[C@]23C)C1,1.01,0.62,,0.44,0.68,1.63,1000,2800,1100,2500,3000,3300,700,,Active,2300,>3,
CC1=C(CO)C(=O)O[C@@H]([C@@H](C)[C@H]2CC[C@H]3[C@@H]4C[C@H]5O[C@]56[C@@H](O)C=CC(=O)[C@]6(C)[C@H]4CC[C@]23C)C1 [WITHAFERIN A],0.55,0.47,,0.35,0.41,1.12,1300,,6300,,,10100,6600,4 - 6,,,2.8,Activity [20]: Active; Activity [21]: 0.6 to 1.9 nmol/min/mL; Activity [22]: 11.3%
CC1=C(COC(=O)c2ccccc2)C(=O)O[C@@H]([C@@H](C)[C@H]2CC[C@H]3[C@@H]4C[C@H]5O[C@]56C(=O)C=CC(=O)[C@]6(C)[C@H]4CC[C@]23C)C1,1.05,0.67,,0.65,0.4,0.61,1100,3100,1900,2600,5400,2300,700,,,3200,>3,Activity [23]: Active; Activity [24]: Active
CC1=C(COC(=O)C(C)(C)C)C(=O)O[C@@H]([C@@H](C)[C@H]2CC[C@H]3[C@@H]4C[C@H]5O[C@]56[C@@H](O)C=CC(=O)[C@]6(C)[C@H]4CC[C@]23C)C1,1.04,0.78,Active,0.26,0.61,0.93,400,400,1700,800,300,2100,500,4 - 6,Active,1800,,Activity [25]: Active; Activity [8]: 28%
CCC(=O)OCC1=C(C)C[C@H]([C@@H](C)[C@H]2CC[C@H]3[C@@H]4C[C@H]5O[C@]56[C@@H](O)C=CC(=O)[C@]6(C)[C@H]4CC[C@]23C)OC1=O,1.9,1.02,,0.52,0.52,1.67,1200,900,1100,1600,2300,2100,1000,,Active,1600,,Ratio IC50 [26]: >3; Ratio IC50 [27]: >3; Ratio IC50 [28]: >3
CCCC(=O)OCC1=C(C)C[C@H]([C@@H](C)[C@H]2CC[C@H]3[C@@H]4C[C@H]5O[C@]56C(=O)C=CC(=O)[C@]6(C)[C@H]4CC[C@]23C)OC1=O,,,,,,,2800,3800,7900,8300,11500,4300,2100,,,6700,>3,
CCCC(=O)OCC1=C(C)C[C@H]([C@@H](C)[C@H]2CC[C@H]3[C@@H]4C[C@H]5O[C@]56[C@@H](OC(=O)CCC)C=CC(=O)[C@]6(C)[C@H]4CC[C@]23C)OC1=O,0.88,0.93,,0.15,0.61,1.7,1000,1600,1600,1900,1000,1900,700,,Active,2800,,
